ChEMBL document CHEMBL2069218, “Water-soluble pyrazolo[4,3-e][1,2,4]triazolo[1,5-c]pyrimidines as human A₃ adenosine receptor antagonists” (J Med Chem, 2012)

Legend:
Adenosine receptor A3 [1] = target: T1, Adenosine receptor A3 (Homo sapiens, UniProt P0DMS8); assay: Antagonist activity at human adenosine A3 receptor expressed in CHO cells assessed as forskolin/C1-IB-MECA-induced inhibition of cAMP production; assay type: functional, cell-based
T1 sequence (P0DMS8 whole entry): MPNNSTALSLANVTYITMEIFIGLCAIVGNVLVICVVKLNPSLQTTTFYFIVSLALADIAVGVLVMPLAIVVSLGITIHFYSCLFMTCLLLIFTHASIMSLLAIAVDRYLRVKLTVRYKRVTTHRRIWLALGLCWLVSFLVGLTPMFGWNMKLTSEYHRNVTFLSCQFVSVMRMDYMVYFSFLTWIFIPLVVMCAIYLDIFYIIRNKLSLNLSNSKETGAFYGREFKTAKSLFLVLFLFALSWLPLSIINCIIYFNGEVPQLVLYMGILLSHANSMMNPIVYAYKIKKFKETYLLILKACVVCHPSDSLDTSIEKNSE
Summary of the method: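 Intact CHO cells (1 × 10⁶/assay) expressing human A3, in buffer pH 7.4 with 2 IU/mL adenosine deaminase and Ro 20-1724. Preincubated 10 min at 37 °C. Forskolin 1 μM with Cl-IB-MECA 100 nM. Stopped with cold 6% TCA, cAMP measured by [³H]cAMP competition protein binding. IC50 by sigmoid nonlinear regression.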

Adenosine receptor A3 [2] = target: T1, Adenosine receptor A3; assay: Displacement of [3H]MRE-3008-F20 from human adenosine A3 receptor expressed in CHO cells after 120 mins by scintillation counter; assay type: cell-based
[3] = target: Adenosine receptors; A1 & A3 (Homo sapiens) (UniProt P30542+P0DMS8); assay: Selectivity ratio of Ki for human adenosine A1 receptor to Ki for human adenosine A3 receptor
Adenosine receptor A2a = Adenosine receptor A2a (Homo sapiens, UniProt P29274); assay: Displacement of [3H]ZM241385 from human adenosine A2A receptor expressed in CHO cells after 60 mins by scintillation counter; assay type: cell-based
Summary of the method: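 Membranes from CHO cells expressing human A2A (50 μg protein), in 50 mM Tris-HCl, 10 mM MgCl2, pH 7.4, adenosine deaminase pretreated. [³H]ZM241385 2 nM, 6–8 concentrations, 60 min at 4 °C. Nonspecific binding with 1 μM ZM241385. Filtration, scintillation counting. Ki by Cheng–Prusoff. 3–4 experiments in duplicate.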

Adenosine receptor A1 = target: T2, Adenosine receptor A1 (Homo sapiens, UniProt P30542); assay: Displacement of [3H]DPCPX from human adenosine A1 receptor expressed in CHO cells after 120 mins by scintillation counter; assay type: cell-based
T2 sequence (P30542 whole entry): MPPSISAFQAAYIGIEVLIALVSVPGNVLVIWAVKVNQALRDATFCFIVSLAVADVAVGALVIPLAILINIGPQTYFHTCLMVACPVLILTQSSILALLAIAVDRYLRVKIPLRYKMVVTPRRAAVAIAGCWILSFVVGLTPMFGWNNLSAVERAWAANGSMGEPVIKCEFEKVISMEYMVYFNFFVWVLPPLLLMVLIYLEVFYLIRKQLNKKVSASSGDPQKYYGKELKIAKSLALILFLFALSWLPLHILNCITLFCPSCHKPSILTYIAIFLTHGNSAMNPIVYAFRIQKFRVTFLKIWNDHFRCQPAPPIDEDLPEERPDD
Summary of the method: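 Membranes from CHO cells expressing human A1 (50 μg protein), in 50 mM Tris-HCl pH 7.4, pretreated with adenosine deaminase 2 IU/mL. [³H]DPCPX 1 nM, 6–8 test concentrations, 120 min at 25 °C. Nonspecific binding with 1 μM DPCPX. GF/B filtration. Ki by Cheng–Prusoff.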

Adenosine receptor A2b = target: T3, Adenosine receptor A2b (Homo sapiens, UniProt P29275); assay: Antagonist activity at human adenosine A2B receptor expressed in CHO cells assessed as inhibition of NECA-induced cAMP production; assay type: functional, cell-based
T3 sequence (P29275 whole entry): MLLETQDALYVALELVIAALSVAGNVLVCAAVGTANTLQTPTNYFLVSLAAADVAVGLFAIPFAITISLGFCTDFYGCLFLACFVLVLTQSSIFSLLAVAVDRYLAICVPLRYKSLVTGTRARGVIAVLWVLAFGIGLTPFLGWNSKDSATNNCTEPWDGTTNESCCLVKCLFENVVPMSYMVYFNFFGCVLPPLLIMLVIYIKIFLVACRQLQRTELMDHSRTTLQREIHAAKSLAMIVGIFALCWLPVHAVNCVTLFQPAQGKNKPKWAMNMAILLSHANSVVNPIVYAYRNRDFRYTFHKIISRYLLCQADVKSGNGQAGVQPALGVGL
Summary of the method: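 Intact CHO cells (1 × 10⁶/assay) expressing human A2B, in buffer pH 7.4 with 2 IU/mL adenosine deaminase and Ro 20-1724. Preincubated 10 min at 37 °C. NECA 100 nM stimulus. Stopped with cold 6% TCA, ether-extracted, cAMP measured by competition protein binding with [³H]cAMP. IC50 from sigmoid nonlinear regression.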

[4] = Solubility of the compound in water at pH 7.4; assay type: physicochemical
Summary of the method: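 Hydrochloride salts, solubility measured in phosphate-buffered saline at pH 7.4.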

Adenosine receptor A2a, sequence (P29274 whole entry): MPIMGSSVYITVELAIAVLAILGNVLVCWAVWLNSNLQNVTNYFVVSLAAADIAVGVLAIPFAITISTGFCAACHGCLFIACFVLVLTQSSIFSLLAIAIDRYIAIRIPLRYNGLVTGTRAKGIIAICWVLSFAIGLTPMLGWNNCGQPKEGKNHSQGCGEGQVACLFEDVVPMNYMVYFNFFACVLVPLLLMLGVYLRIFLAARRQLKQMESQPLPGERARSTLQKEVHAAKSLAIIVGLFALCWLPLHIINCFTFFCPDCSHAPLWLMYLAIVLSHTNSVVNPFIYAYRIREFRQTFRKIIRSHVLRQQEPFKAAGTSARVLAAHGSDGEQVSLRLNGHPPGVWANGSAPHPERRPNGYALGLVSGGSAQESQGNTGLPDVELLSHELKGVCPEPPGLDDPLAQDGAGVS

Compound	IC50 (Adenosine receptor A3 [1])	Ki (Adenosine receptor A3 [2])	Ratio Ki [3]	Ki (Adenosine receptor A2a)	Ki (Adenosine receptor A1)	IC50 (Adenosine receptor A2b)	solubility [4]
Cn1cc2c(nc(NC(=O)NC3CCN(Cc4ccc(C#N)cc4)CC3)n3nc(-c4ccco4)nc23)n1	0.04 µM	0.0118 µM	14	2.22 µM	0.166 µM	> 5 µM	–
Cl.Cn1cc2c(nc(NC(=O)Nc3ccncc3)n3nc(-c4ccco4)nc23)n1	–	–	–	–	–	–	< 0.1 mg/mL
Cn1cc2c(nc(NC(=O)NC3CCN(C(=O)NCCCc4ccccc4)CC3)n3nc(-c4ccco4)nc23)n1	0.046 µM	0.0145 µM	7.7	1.64 µM	0.112 µM	1.54 µM	–
CCCN1CCC(NC(=O)Nc2nc3nn(C)cc3c3nc(-c4ccco4)nn23)CC1	0.301 µM	0.071 µM	–	1.19 µM	2.79 µM	> 5 µM	–
CN1CCN(C(=O)N2CCC(NC(=O)Nc3nc4nn(C)cc4c4nc(-c5ccco5)nn34)CC2)CC1	0.12 µM	0.031 µM	–	1.28 µM	1.12 µM	2.14 µM	–
Cn1cc2c(nc(NC(=O)NC3CCN(C(=O)NC4CCCC4)CC3)n3nc(-c4ccco4)nc23)n1	0.03 µM	0.0093 µM	–	> 5 µM	0.744 µM	> 5 µM	–
Cn1cc2c(nc(NC(=O)NC3CCN(Cc4ccccc4)CC3)n3nc(-c4ccco4)nc23)n1	0.121 µM	0.03 µM	–	0.526 µM	0.703 µM	2.06 µM	–
Cn1cc2c(nc(NC(=O)NC3CCN(C(=O)NCc4ccc(F)cc4)CC3)n3nc(-c4ccco4)nc23)n1	0.015 µM	0.0049 µM	–	3.26 µM	0.408 µM	1.04 µM	–
Cn1cc2c(nc(NC(=O)NC3CCN(C(=O)NCCc4ccccc4)CC3)n3nc(-c4ccco4)nc23)n1	0.023 µM	0.0068 µM	–	1.84 µM	0.182 µM	1.76 µM	–
Cn1cc2c(nc(NC(=O)NC3CCNCC3)n3nc(-c4ccco4)nc23)n1	0.262 µM	0.065 µM	–	> 5 µM	> 5 µM	2.43 µM	–
COc1ccc(CN2CCC(NC(=O)Nc3nc4nn(C)cc4c4nc(-c5ccco5)nn34)CC2)cc1	0.045 µM	0.0133 µM	87	> 5 µM	1.16 µM	> 5 µM	–
CN1CCC(NC(=O)Nc2nc3nn(C)cc3c3nc(-c4ccco4)nn23)CC1.Cl	–	–	–	–	–	–	15 mg/mL
C#CCN1CCC(NC(=O)Nc2nc3nn(C)cc3c3nc(-c4ccco4)nn23)CC1	0.105 µM	0.025 µM	–	0.789 µM	0.802 µM	> 5 µM	–
Cn1cc2c(nc(NC(=O)NC3CCN(C(=O)NCc4ccccc4)CC3)n3nc(-c4ccco4)nc23)n1	0.029 µM	0.0081 µM	–	> 5 µM	0.525 µM	1.11 µM	–
Cn1cc2c(nc(NC(=O)NC3CCN(C(=O)NC4CCCCCC4)CC3)n3nc(-c4ccco4)nc23)n1	0.026 µM	0.0077 µM	–	> 5 µM	0.805 µM	> 5 µM	–
Cn1cc2c(nc(NC(=O)NC3CCN(Cc4cccnc4)CC3)n3nc(-c4ccco4)nc23)n1	0.18 µM	0.044 µM	–	> 5 µM	1.33 µM	> 5 µM	–
C=CCN1CCC(NC(=O)Nc2nc3nn(C)cc3c3nc(-c4ccco4)nn23)CC1	0.212 µM	0.051 µM	–	1.42 µM	3.36 µM	> 5 µM	–

Compound	IC50 (Adenosine receptor A3 [1])	Ki (Adenosine receptor A3 [2])	Ratio Ki [3]	Ki (Adenosine receptor A2a)	Ki (Adenosine receptor A1)	IC50 (Adenosine receptor A2b)	solubility [4]
Cl.Cn1cc2c(nc(NC(=O)NC3CCN(Cc4ccc(F)cc4)CC3)n3nc(-c4ccco4)nc23)n1	–	–	–	–	–	–	8 mg/mL
Cc1ccc(CN2CCC(NC(=O)Nc3nc4nn(C)cc4c4nc(-c5ccco5)nn34)CC2)cc1	0.05 µM	0.0138 µM	107	> 5 µM	1.48 µM	> 5 µM	–
Cn1cc2c(nc(NC(=O)NC3CCN(C(=O)Nc4ccncc4)CC3)n3nc(-c4ccco4)nc23)n1	0.082 µM	0.021 µM	–	1.86 µM	1.3 µM	3.24 µM	–
CCNC(=O)N1CCC(NC(=O)Nc2nc3nn(C)cc3c3nc(-c4ccco4)nn23)CC1	0.116 µM	0.03 µM	–	> 5 µM	1.5 µM	> 5 µM	–
Cl.Cn1cc2c(nc(NC(=O)NC3CCN(CC4CCCCC4)CC3)n3nc(-c4ccco4)nc23)n1	0.03 µM	0.0097 µM	351	> 5 µM	3.41 µM	> 5 µM	8 mg/mL
CN1CCC(NC(=O)Nc2nc3nn(C)cc3c3nc(-c4ccco4)nn23)CC1	0.91 µM	0.253 µM	–	> 5 µM	> 5 µM	> 5 µM	–
Cn1cc2c(nc(NC(=O)NC3CCN(Cc4ccc(Cl)cc4)CC3)n3nc(-c4ccco4)nc23)n1	0.091 µM	0.026 µM	–	> 5 µM	0.724 µM	> 5 µM	–
Cn1cc2c(nc(NC(=O)NC3CCN(Cc4ccc(F)cc4)CC3)n3nc(-c4ccco4)nc23)n1	0.082 µM	0.024 µM	–	> 5 µM	1.05 µM	> 5 µM	–
Cc1ccc(CNC(=O)N2CCC(NC(=O)Nc3nc4nn(C)cc4c4nc(-c5ccco5)nn34)CC2)cc1	0.012 µM	0.0039 µM	–	2.81 µM	0.396 µM	2.12 µM	–
Cn1cc2c(nc(NC(=O)NC3CCN(C(=O)NC4CCCCC4)CC3)n3nc(-c4ccco4)nc23)n1	0.044 µM	0.0137 µM	–	> 5 µM	0.761 µM	> 5 µM	–
Cn1cc2c(nc(NC(=O)NC3CCN(Cc4ccc([N+](=O)[O-])cc4)CC3)n3nc(-c4ccco4)nc23)n1	0.042 µM	0.0124 µM	–	> 5 µM	0.371 µM	> 5 µM	–
COc1ccc(CNC(=O)N2CCC(NC(=O)Nc3nc4nn(C)cc4c4nc(-c5ccco5)nn34)CC2)cc1	0.034 µM	0.0104 µM	–	> 5 µM	0.635 µM	3.24 µM	–
Cn1cc2c(nc(NC(=O)NC3CCN(Cc4ccncc4)CC3)n3nc(-c4ccco4)nc23)n1	0.166 µM	0.039 µM	–	> 5 µM	1.19 µM	> 5 µM	–
CC(C)NC(=O)N1CCC(NC(=O)Nc2nc3nn(C)cc3c3nc(-c4ccco4)nn23)CC1	0.034 µM	0.0098 µM	–	> 5 µM	1.32 µM	> 5 µM	–
C#CCN1CCC(NC(=O)Nc2nc3nn(C)cc3c3nc(-c4ccco4)nn23)CC1.Cl	–	–	–	–	–	–	8 mg/mL
CCOC(=O)CN1CCC(NC(=O)Nc2nc3nn(C)cc3c3nc(-c4ccco4)nn23)CC1	0.041 µM	0.0122 µM	–	1.08 µM	0.348 µM	> 5 µM	–
Cn1cc2c(nc(NC(=O)NC3CCN(C(=O)NCc4ccc(Cl)cc4)CC3)n3nc(-c4ccco4)nc23)n1	0.09 µM	0.025 µM	–	1.14 µM	0.614 µM	0.505 µM	–
